Assay outcomes as filed in PubChem.
Hits are enriched below; roughly 3.2% of the tested compounds scored in any of these assays.
S100A4 inh HTS: S100A4-myosin IIA interaction inhibition | P26447 | S100A4/TAMRA-MyoIIA peptide fluorescence polarization | inhibition, % at 10.7 µM | 360,000 compounds, 0.14% hits | AID 652163;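 active = mean inhibition of at least 70% across replicates, with every replicate also reaching that level; inconclusive = mean inhibition reaches 70% but some replicates fall short; inactive = mean inhibition below 70%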
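System – human S100A4 monomer protein, biochemical binding assay · Buffer or medium – Calcium-containing HEPES buffer, pH 7.2 · Timing – 5 min between mix addition and reading · Also added – TAMRA-labelled myosin IIA heavy-chain peptide probe, 5 nM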
Cneo AK release: Cryptococcus neoformans lysis via adenylate kinase release | C. neoformans lysis, adenylate kinase release luminescence, 4 h; normalised: neutral wells 0, clomiphene wells 100 | lysis activity, % at 15 µM | 360,000 compounds, 0.2% hits;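 active = mean lysis activity across replicates of at least 80%, whatever share of replicates individually reach that level; inactive = mean lysis activity below 80%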
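Test system: log-phase Cryptococcus neoformans yeast cells. Input: 5 × 10^6 yeast cells/mL. Medium: fresh YPD growth medium. Doses: single dose. Incubation: static 4 h at 37 °C with compound, 1 h detection. Measured by: luminescent adenylate kinase detection reagent. Read-out: signal increase indicating cell lysis. Benchmarks: Clomiphene.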
MLL AF4-AF9 inh: blocks AF4 peptide binding to human AF9; 350,000 compounds, 0.47% hits; P42568; inhibition, % at 10 µM; AlphaScreen, biotin-AF4 peptide binding to FLAG-AF9;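 active = every replicate reaching a set inhibition limit, whatever the replicate mean, cut at about 25% in these data; inconclusive = mean inhibition reaches that limit but some replicates miss it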;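 note: 0% = plate neutral control median and 100% = total signal loss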
Target sequence (P42568 whole entry, looked up): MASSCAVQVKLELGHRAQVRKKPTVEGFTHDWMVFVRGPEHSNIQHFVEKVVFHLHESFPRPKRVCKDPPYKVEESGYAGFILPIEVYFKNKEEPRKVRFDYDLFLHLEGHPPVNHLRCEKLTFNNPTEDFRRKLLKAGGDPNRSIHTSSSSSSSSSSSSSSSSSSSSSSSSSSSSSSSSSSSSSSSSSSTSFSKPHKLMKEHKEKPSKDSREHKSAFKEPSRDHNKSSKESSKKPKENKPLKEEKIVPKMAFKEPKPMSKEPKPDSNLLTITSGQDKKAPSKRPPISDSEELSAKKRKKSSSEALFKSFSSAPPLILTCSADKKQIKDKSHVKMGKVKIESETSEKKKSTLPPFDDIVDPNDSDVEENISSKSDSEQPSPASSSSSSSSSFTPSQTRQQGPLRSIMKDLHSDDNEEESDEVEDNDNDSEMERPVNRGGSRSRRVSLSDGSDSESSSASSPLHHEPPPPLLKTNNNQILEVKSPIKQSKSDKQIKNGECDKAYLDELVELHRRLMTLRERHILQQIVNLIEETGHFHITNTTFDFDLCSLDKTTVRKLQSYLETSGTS
rRNA inh HTS: inhibits bacterial ribosomal RNA function over humanized ribosomes; E. coli WT GFP vs humanized-ribosome RFP mutants, fluorescence, 24 h; stronger effect = lower value; DMSO median 0, no signal -100; AID 720706; 350,000 compounds, 1.6% hits; GFP signal change (wild-type ribosome), % (no concentration beside the values);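 active = significant combined selectivity score with lowered wild-type GFP, culture density cut under 30%, mutant RFP and density less affected; inactive = any of these conditions unmet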
DENV2 CPE: DENV2-induced cell death inhibition; DENV2-infected cells, cytopathic effect rescue, plate reader; CPE inhibition, % at 9.99 µM; 350,000 compounds, 1.7% hits; AID 651640; in the data active = CPE inhibition above about 20%, passing the limit was not always enough; inconclusive = no clear call, values can overlap the other calls; tested in BHK-21 cells;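 note: 0% = median of neutral control wells and 100% = median of positive control wells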
PfHsp90 yeast 2: reduces growth (ATP signal) of yeast expressing P. falciparum Hsp90. S. cerevisiae expressing PfHsp90, BacTiter-Glo ATP, 48 h; yeast lacking PDR1 and PDR3 efflux regulators. inhibition, % at 9.4 µM. 310,000 compounds, 0.32% hits. AID 504621;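 active = every replicate shows inhibition above about 80%, whatever the replicate mean, limit read from the data; inconclusive = mean inhibition reaches the set limit but some replicate falls short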;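 note: 0% = DMSO neutral controls and 100% = 20 µM radicicol positive controls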
Starred values were filed as active, the others as inactive; u = inconclusive; x = no result shown; ! = a repeat was not active.

SMILES	S100A4 inh HTS	Cneo AK release	MLL AF4-AF9 inh	rRNA inh HTS	DENV2 CPE	PfHsp90 yeast 2
Cc1ccc(S(=O)(=O)NCC(=O)OCC(=O)N(Cc2ccccc2)C(C)(C)C)cc1	-3.5	x	-15.6	-11.1	93.4*	-30.3
COC(=O)CCC(=O)N(CCN(Cc1ccccc1)C(=O)CCC(=O)OC)Cc1ccccc1	-0.4	x	-1.1	-16.4*	19.1	-10.2
COc1cccc(C(=O)C(C#N)=C(SC)SC)c1	4.0	-4.5	-5.2	0.9	33.9*	-0.7
C[C@@H]1CN([C@@H](C)CO)C(=O)c2cc(-c3ccc(C(=O)N(C)C)cc3)cnc2O[C@@H]1CN(C)C(=O)c1ccncc1	6.7	-1.5	-2.0	2.5	3.9	x
COc1ccc(NC(=O)N[C@@H]2CC[C@@H](CCNC(=O)CCN3CCCCC3)O[C@@H]2CO)cc1	4.7	-15.8	-1.3	2.1	9.1	x
CCOC(=O)C1CCN(C2=C(NS(=O)(=O)c3ccc(Br)cc3)C(=O)c3ccccc3C2=O)CC1	0.4	-1.2	38.5*	-37.5*	18.2	-22.8
Cc1sc2ncnc(N3CCCC(C)C3)c2c1C (stereo not drawn)	-3.0	-2.5	0.2	-28.0*	12.7	x
CNC(=O)C[C@H]1CC[C@H]2[C@@H](COc3ccc(NC(=O)C4CC4)cc3C(=O)N2C)O1	x	0.0	x	-3.1	-4.0	x
O=C(O)COc1ccc(/C=N/n2c(COc3ccccc3)nc3ccccc3c2=O)cc1	1.2	x	3.1	-9.2	16.0	15.0
COc1ccc(COCC23N=C4SCc5ccccc5C(=O)N4[C@H](c4ccccc4O2)[C@H]3CO[Si](C)(C)C(C)(C)C)cc1	18.8	-2.3	-4.4	x	27.9*	x
O=C(Nc1cccc2cccnc12)c1ccccc1Br	-2.1	x	x	-25.5*	16.4	-12.7
Cc1ccc(S(=O)(=O)N[C@@H]2C=C[C@@H](CC(=O)N3CCN(c4ccccc4)CC3)O[C@@H]2CO)cc1	-5.9	1.9	-1.0	-1.6	1.8	x
Cn1cccc1CC(=O)N/N=C/c1cccc2ccccc12	x	0.5	x	x	x	-24.9
N#Cc1ccsc1NC(=O)CSc1nnnn1-c1ccc(O)cc1	-1.2	x	-1.8	-25.5*	9.5	1.9
CCCNC(=O)Nc1ccc2c(c1)C(=O)N(C)C[C@@H](OC)[C@@H](C)CN(CC1CCCC1)[C@H](C)CO2	x	x	x	2.3	x	x
COCC(=O)Nc1ccc2c(c1)OC[C@H](C)N(Cc1cc(F)ccc1F)C[C@H](C)[C@@H](OC)CN(C)C2=O	15.9	x	0.5	-3.0	-8.3	x
C[C@@H]1CN([C@H](C)CO)C(=O)c2cc(-c3cccnc3)cnc2O[C@@H]1CN(C)C(=O)c1ccccc1F	-31.1	-4.9	-0.6	7.8	2.0	x
COc1cc(C)ccc1OCc1cc(C(=O)NCCN2CCCC(O)C2)no1 (stereo not drawn)	0.2	-0.2	1.0	2.4	62.5*	2.0
CNC[C@H]1Oc2ccc(NC(=O)Cc3cn(C)c4ccccc34)cc2CC(=O)N([C@@H](C)CO)C[C@H]1C	5.7	82.7*!	5.5	1.8	1.2	-0.3
O=C(Cc1ccncc1)NCC[C@H]1CC[C@H](NC(=O)Nc2cccc(F)c2)[C@@H](CO)O1	9.2	-0.4	3.7	2.6	13.1	x
CCOC(=O)c1c(NC(=O)C(NCCN(C)C)c2ccccc2)sc2c1CCCC2 (stereo not drawn)	-2.4	0.0	28.8*	-37.6	-1.8	15.3
Cc1cccc(S(=O)(=O)N2C[C@H]3[C@@H](c4ccccc42)[C@@H](CO)N3C(=O)c2ccccc2)c1	-5.0	-3.3	0.1	-8.9	57.2*	x
O=C(C[C@H]1C=C[C@H](NC(=O)c2ccccc2)[C@H](CO)O1)NCc1ccncn1	3.3	-6.6	-1.3	5.4	-4.4	x
Cc1cc(C)nc(N/N=C/c2cc(Br)ccc2O)n1	2.2	4.3	6.3	-37.4*	-3.6	-51.5
C[C@H](NC(=O)C[C@H]1CC[C@H](NC(=O)C2CCOCC2)[C@H](CO)O1)c1ccccc1	0.1	-1.3	-2.5	-0.9	11.4	x
N#C[C@H]1[C@@H](c2ccc(C3=CCCCC3)cc2)[C@@H](CO)N1S(=O)(=O)c1cccc(F)c1	-7.5	1.9	2.3	2.2	91.6*	x
